From ChEMBL document CHEMBL1156993, “Benzyl prolinate derivatives as novel selective KCC2 blockers” (Bioorg Med Chem Lett, 2010) come the findings set out here.

As usually defined, the clearance is the volume of plasma or blood freed of the substance per unit of time. Read a low clearance as a low capacity for elimination. What is called bioavailability is dose-corrected exposure relative to a reference, in per cent. Low values mean little systemic uptake, high ones much systemic uptake. The Papp is a coefficient for how fast a substance crosses the barrier. In general, inhibition refers to how much of the control response was suppressed. By hepatocyte CLint is commonly meant a measure of how fast metabolising enzymes remove a compound, apart from limits set by blood flow. Lower therefore signals slow turnover. For orientation: AUC means the area under the concentration-time curve, a measure of exposure. Low values mean less exposure, high ones more exposure. As usually defined, the Cmax is the peak of the concentration-time curve. One may read the microsomal CLint as a measure of how fast metabolising enzymes remove a compound, apart from limits set by blood flow. Usually solubility stands for the concentration that dissolves in the medium under given conditions. The IC50 is the point on the concentration scale where inhibition reaches its midpoint. A word on the half-life: it is the time in which the quantity being followed falls by half. Read a low half-life as fast loss.

Data set [1] in a line: Clearance in Wistar rat at 1 mg/kg, iv. The class given is ADME, organism-based. Details: dose 1 mg/kg, route intravenous. Particulars: in vivo. The method, boiled down: (§1)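 Male Wistar rats are dosed at 1 mg/kg iv for half-life and clearance, and at 6 mg/kg po for AUC, Cmax and oral bioavailability.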
Data set [2] is described as follows: Oral bioavailability in Wistar rat at 6 mg/kg. It is filed as ADME, organism-based. Particulars: in vivo. The method, boiled down: as §1
The nature of data set [3]: Apparent permeability across human Caco-2 cells. The class given is ADME, cell-based.
Data set [4] can be described thus: Antagonist activity to dog NKCC1 transporter expressed in MDCK cells assessed as inhibition of Cl- free medium-stimulated Rb+ influx at 100 uM after 45 mins by atomic absorption spectroscopy. Particulars: Canis lupus familiaris, MDCK, 0.75 h. The class given is functional, Canis lupus familiaris. In short, it runs like this:
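MDCK cells express endogenous canine NKCC1. NKCC1 is activated by incubating the cells for 2 h in Cl−-free medium. Rb+ influx is then stimulated for 45 min by adding 20 mM RbCl to the extracellular solution. Intracellular Rb+ is quantified by atomic absorption spectroscopy, and results are given as percent inhibition.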

Data set [5] has as its target CYP3A4 (Homo sapiens, UniProt P08684). The experiment in a line: Inhibition of human CYP3A4 at 50 uM. It is filed as ADME.
A short description of data set [6]: Drug level in NMRI mouse brain at 43.3 mg/kg, ip after 5 mins. It is filed as ADME, organism-based. Set-up: dose 43.3 mg/kg, route intraperitoneal. Particulars: read-out: Drug uptake. In short, it runs like this: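 NMRI mice are dosed ip at 43.3 mg/kg. Plasma and brain exposure are determined 5 min after dosing, and free brain concentration is reported.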
Data set [7] deals with CYP2D6 (Homo sapiens, UniProt P10635). Nature of the data set: Inhibition of human CYP2D6 at 50 uM. It is filed as ADME.
The nature of data set [8]: Intrinsic clearance in rat hepatocytes assessed per 10^6 cells.
A short description of data set [9]: AUC in Wistar rat at 6 mg/kg, po. The class given is ADME, organism-based. Details: dose 6 mg/kg, route oral. To be noted: plasma. The method, boiled down: as §1
The nature of data set [10]: Cmax in Wistar rat at 6 mg/kg, po. The class given is ADME, organism-based. Details: dose 6 mg/kg, route oral. To be noted: in vivo. In short, it runs like this: as §1
Data set [11] can be described thus: Intrinsic clearance in rat microsomes assessed per mg of protein. The class given is ADME, Microsome.
Data set [12] is described as follows: Aqueous solubility in PBS buffer at pH 7.4. The class given is physicochemical.
Data set [13] concerns the target CYP2C9 (Homo sapiens, UniProt P11712). The experiment in a line: Inhibition of human CYP2C9 at 50 uM. It is filed as ADME.
Data set [14] deals with T1, Solute carrier family 12 member 5 (Rattus norvegicus, UniProt Q63633).
T1 sequence (Q63633 whole entry): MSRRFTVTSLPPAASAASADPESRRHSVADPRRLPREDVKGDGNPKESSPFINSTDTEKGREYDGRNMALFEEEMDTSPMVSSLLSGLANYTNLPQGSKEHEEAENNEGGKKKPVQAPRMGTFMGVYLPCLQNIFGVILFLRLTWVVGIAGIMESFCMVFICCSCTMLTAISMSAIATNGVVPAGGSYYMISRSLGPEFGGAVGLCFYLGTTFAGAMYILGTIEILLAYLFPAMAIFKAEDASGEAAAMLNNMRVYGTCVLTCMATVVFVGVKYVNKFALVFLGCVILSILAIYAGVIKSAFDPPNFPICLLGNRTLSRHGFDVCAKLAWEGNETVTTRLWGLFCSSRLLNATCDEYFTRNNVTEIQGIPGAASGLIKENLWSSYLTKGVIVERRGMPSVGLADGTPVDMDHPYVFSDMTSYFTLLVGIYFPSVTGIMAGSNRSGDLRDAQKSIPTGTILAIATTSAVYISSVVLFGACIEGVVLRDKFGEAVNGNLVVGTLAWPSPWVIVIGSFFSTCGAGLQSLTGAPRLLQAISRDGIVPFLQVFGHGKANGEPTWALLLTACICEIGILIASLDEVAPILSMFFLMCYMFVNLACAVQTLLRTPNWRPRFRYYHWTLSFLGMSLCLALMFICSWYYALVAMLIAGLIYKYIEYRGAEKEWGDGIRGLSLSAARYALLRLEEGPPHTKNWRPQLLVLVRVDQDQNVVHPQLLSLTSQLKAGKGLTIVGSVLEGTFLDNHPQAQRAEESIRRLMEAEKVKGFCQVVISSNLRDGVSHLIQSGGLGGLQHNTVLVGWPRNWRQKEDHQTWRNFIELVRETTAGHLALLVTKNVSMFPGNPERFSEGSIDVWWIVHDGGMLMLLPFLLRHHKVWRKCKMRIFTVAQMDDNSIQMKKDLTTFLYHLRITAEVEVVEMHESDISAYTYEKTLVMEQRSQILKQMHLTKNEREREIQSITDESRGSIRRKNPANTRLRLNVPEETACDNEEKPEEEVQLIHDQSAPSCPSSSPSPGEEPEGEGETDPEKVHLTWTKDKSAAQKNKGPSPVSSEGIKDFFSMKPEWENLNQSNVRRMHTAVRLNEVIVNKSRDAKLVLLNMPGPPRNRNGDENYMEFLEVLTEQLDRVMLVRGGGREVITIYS
Nature of the data set: Antagonist activity of rat KCC2 transporter expressed in human SK-Hep cells assessed as inhibition of N-ethylmaleimide-mediated Rb+ influx after 10 mins by atomic absorption spectroscopy. The class given is functional, cell-based. The method, boiled down: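 Rat KCC2 stably expressed in a selected clone. The co-transporter is activated with N-ethylmaleimide in the presence of the test compound, and Rb+ influx is started by adding 5 mM RbCl to the extracellular medium. Influx is stopped after 10 min by repeated washes. Intracellular Rb+ is measured by atomic absorption spectroscopy, and IC50 is reported.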

Data set [15] concerns the target CYP2C19 (Homo sapiens, UniProt P33261). Nature of the data set: Inhibition of human CYP2C19 at 50 uM. The class given is ADME.
Data set [16] in a line: Half life in Wistar rat at 1 mg/kg, iv. The class given is ADME, organism-based. Set-up: dose 1 mg/kg, route intravenous. To be noted: in vivo. The method, boiled down:
as §1

Each structure is given as a SMILES string. In brackets after ≈: the same amount, converted by molar mass.

Sequence of CYP2C9 (P11712 whole entry): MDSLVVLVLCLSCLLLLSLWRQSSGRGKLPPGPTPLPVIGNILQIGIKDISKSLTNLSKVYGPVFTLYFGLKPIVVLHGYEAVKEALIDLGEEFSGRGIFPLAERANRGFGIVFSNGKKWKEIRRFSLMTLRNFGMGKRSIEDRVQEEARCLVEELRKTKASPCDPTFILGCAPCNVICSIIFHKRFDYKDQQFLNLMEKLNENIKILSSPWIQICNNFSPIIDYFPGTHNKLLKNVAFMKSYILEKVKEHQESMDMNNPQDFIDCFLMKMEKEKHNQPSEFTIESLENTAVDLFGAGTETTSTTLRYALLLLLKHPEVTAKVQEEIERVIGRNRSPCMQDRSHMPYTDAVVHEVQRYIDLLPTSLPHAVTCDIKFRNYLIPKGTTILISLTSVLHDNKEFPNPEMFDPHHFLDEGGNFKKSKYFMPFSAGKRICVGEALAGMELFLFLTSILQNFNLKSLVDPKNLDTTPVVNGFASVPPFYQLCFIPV
Sequence of CYP2D6 (P10635 whole entry): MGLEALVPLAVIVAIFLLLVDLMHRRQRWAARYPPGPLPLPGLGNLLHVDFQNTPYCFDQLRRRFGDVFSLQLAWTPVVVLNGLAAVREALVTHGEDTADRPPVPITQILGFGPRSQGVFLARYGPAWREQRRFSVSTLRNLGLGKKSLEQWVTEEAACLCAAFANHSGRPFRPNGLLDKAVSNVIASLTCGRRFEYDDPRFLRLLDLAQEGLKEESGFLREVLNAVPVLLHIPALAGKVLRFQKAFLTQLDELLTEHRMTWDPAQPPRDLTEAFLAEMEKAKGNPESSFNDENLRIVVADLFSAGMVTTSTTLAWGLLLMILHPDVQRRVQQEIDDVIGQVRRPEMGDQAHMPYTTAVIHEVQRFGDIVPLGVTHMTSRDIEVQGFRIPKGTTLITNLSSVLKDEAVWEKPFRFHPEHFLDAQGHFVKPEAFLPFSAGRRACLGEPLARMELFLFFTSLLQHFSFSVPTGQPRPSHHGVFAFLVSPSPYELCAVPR
Sequence of CYP2C19 (P33261 whole entry): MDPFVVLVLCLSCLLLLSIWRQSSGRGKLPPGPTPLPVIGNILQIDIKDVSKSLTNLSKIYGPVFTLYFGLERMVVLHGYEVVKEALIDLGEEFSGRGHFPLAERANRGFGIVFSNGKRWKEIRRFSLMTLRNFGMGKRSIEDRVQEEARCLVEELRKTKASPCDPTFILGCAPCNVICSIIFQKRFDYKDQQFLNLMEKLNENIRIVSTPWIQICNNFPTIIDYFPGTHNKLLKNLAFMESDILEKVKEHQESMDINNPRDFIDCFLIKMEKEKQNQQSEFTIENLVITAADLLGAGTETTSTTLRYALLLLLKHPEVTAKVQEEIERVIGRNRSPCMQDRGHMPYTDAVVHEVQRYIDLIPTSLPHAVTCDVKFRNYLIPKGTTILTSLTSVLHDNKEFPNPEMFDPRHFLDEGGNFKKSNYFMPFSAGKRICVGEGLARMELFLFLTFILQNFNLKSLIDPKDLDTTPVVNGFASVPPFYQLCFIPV
Sequence of CYP3A4 (P08684 whole entry): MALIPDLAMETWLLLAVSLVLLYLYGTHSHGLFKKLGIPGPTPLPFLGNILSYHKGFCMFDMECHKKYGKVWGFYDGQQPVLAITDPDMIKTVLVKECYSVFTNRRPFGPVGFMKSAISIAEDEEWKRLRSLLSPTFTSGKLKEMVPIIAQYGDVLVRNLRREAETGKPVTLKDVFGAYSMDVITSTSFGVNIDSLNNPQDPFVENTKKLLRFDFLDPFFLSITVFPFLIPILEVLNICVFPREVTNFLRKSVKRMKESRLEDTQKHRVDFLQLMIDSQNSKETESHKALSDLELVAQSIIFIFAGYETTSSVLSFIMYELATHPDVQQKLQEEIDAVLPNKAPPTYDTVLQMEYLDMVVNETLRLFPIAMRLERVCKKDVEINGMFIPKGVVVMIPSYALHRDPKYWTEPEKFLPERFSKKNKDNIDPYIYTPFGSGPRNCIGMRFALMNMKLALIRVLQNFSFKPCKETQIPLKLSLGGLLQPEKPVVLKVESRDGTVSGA

`CC(=O)N1CCCC1(Cc1ccc(S(C)(=O)=O)cc1)C(=O)OCc1ccccc1` (stereo in doubt; 13) showed a clearance in data set [1] of 26 mL/min/kg. In [2], this compound came in with a bioavailability of 18%. In addition, the Papp in [3] turned out to be 31 ×10⁻⁶ cm/s. Moreover, in data set [4], the inhibition at 100 µM is 35%. The inhibition at 50 µM in [5], in [7], in data set [13] and in data set [15] was < 30% throughout. Also, the concentration at 5 min in data set [6] was 6 µM. In data set [8], this compound showed a hepatocyte CLint of 12 µL/min/1e6 cells. In data set [9], this compound returned an area under the curve (AUC) of 726 ng·h/mL. For the same compound, in data set [10], the maximum concentration (Cmax) was determined as 457 ng/mL. The compound also gave a microsomal CLint in data set [11] of 16 µL/min/mg. Moreover, the solubility in [12] amounted to 500 µg/mL (≈ 1200 µM). Also, in data set [14], the IC50 was 1000 nM. The half-life in data set [16] was 18 min.
